{"data": "Published values gathered from unrelated publications", "speB": "speB (Escherichia coli, UniProt P60651)", "ASIC1": "Acid-sensing ion channel 1 (ASIC1, Homo sapiens, UniProt P78348)", "note": "Lines come from different studies, so protocols differ."}
{"Compound": "CN(C)C(=N)N=C(N)N", "target": "speB", "observed": "enzyme activity", "mode": "inhibitor", "method": "absorbance", "pH": "pH 8.5", "endpoint": "Ki", "result": "1250 µM"}
{"Compound": "CNC(=O)c1ccc(-c2cnn3ccc(C(=O)N(C)c4ccc(Cl)c(C(=O)O)c4)cc23)cc1", "target": "5-hydroxytryptamine receptor 2B (HTR2B, Homo sapiens, UniProt P41595)", "observed": "cell-free assay", "endpoint": "IC50", "result": "> 30 µM"}
{"Compound": "O=S(=O)(O)c1ccc2c(N=Nc3c(O)ccc4ccccc34)cccc2c1", "target": "Bcl-2-related protein A1 (Mus musculus, UniProt Q07440, C113S/P104K)", "observed": "ligand displacement", "method": "FP", "endpoint": "Ki", "result": "1.62 µM"}
{"Compound": "CNC(=O)c1ccc(-c2cnn3ccc(C(=O)N(C)c4ccc(Cl)c(C(=O)OC)c4)cc23)cc1", "target": "Casein kinase I isoform delta (CSNK1D, Homo sapiens, UniProt P48730)", "observed": "enzyme activity", "mode": "inhibitor", "endpoint": "IC50", "result": "> 30 µM"}
{"Compound": "CC[C@H](C)[C@@H]1NC(=O)[C@@H](NC(=O)[C@H](CCC(=O)O)NC(=O)[C@H](CC(N)=O)NC(=O)[C@@H](N)CO)CSSC[C@@H]2NC(=O)[C@@H]3CSSC[C@@H](C(=O)N[C@H](C(=O)N4CCC[C@H]4C(=O)N[C@H](C(=O)N4CCC[C@H]4C(=O)NCC(=O)O)[C@@H](C)CC)C(C)C)NC(=O)[C@H](C(C)C)NC(=O)[C@H](CCC(=O)O)NC(=O)[C@H](Cc4ccccc4)NC(=O)[C@H](CO)NC(=O)[C@H](Cc4c[nH]cn4)NC(=O)[C@H](CCCNC(=N)N)NC(=O)[C@H](CCCNC(=N)N)NC(=O)[C@H](CCCCN)NC(=O)[C@H](Cc4ccc(O)cc4)NC(=O)[C@H](CSSC[C@H](NC(=O)[C@H](CO)NC(=O)[C@H](CC(C)C)NC(=O)[C@H](Cc4c[nH]c5ccccc45)NC(=O)[C@H](CCCCN)NC(=O)[C@H](CCCNC(=N)N)NC1=O)C(=O)N[C@@H](C(C)C)C(=O)N[C@@H](CC(=O)O)C(=O)N[C@@H](CCCNC(=N)N)C(=O)N[C@@H](CCCCN)C(=O)N[C@@H](CC(N)=O)C(=O)N[C@@H](CC(=O)O)C(=O)N3)NC(=O)[C@H](CCC(=O)O)NC(=O)[C@H](CC(C)C)NC(=O)CNC(=O)[C@H](CCC(=O)O)NC2=O", "target": "ASIC1", "observed": "binding", "method": "SPR", "endpoint": "Kd", "result": "1.4 nM"}
{"Compound": "COc1ccc2[nH]c(C)c(CC[N+](C)(C)C)c2c1", "target": "5-hydroxytryptamine receptor 2C (HTR2C, Homo sapiens, UniProt P28335)", "observed": "calcium signal", "mode": "agonist", "endpoint": "EC50", "result": "> 5 µM"}
{"Compound": "CC[C@H](C)[C@H](NC(=O)[C@@H]1CCCN1C(=O)[C@H](C)NC(=O)[C@@H]1CSSC[C@@H]2NC(=O)[C@H](CC(=O)O)NC(=O)[C@H](CCCNC(=N)N)NC(=O)[C@H](CCC(=O)O)NC(=O)[C@H](CCCNC(=N)N)NC(=O)CNC(=O)[C@H](CC(=O)O)NC(=O)[C@@H]3CSSC[C@H](NC(=O)[C@H](CCC(=O)O)NC(=O)[C@H](CC(C)C)NC(=O)CNC(=O)[C@H](C)NC(=O)[C@H](CSSC[C@H](NC(=O)[C@H](Cc4ccccc4)NC(=O)[C@@H](N)CO)C(=O)N[C@@H](CC(C)C)C(=O)N[C@@H](C(C)C)C(=O)N[C@@H](CCCCN)C(=O)N[C@@H](Cc4c[nH]c5ccccc45)C(=O)N[C@@H](CCCCN)C(=O)N[C@@H](CCC(N)=O)C(=O)N3)NC2=O)C(=O)N[C@@H](Cc2c[nH]c3ccccc23)C(=O)N[C@@H](CCCCN)C(=O)N[C@@H](CCCNC(=N)N)C(=O)N[C@@H](CCCNC(=N)N)C(=O)NCC(=O)N[C@@H](CC(N)=O)C(=O)N[C@@H](CCCCN)C(=O)N[C@@H](CO)C(=O)N[C@@H](CO)C(=O)N[C@@H](C(C)C)C(=O)N1)C(=O)N[C@H](C(=O)O)[C@@H](C)O", "target": "ASIC1", "observed": "binding", "method": "SPR", "pH": "pH 7.5", "endpoint": "Kd", "result": "0.0277 nM"}
{"Compound": "CC(C)=CCN=C(N)N", "target": "speB", "observed": "enzyme activity", "mode": "inhibitor", "method": "absorbance", "pH": "pH 8.5", "endpoint": "Ki", "result": "8.59 µM"}
